Assays:
Adenosine receptor A2a = Adenosine receptor A2a (Rattus norvegicus, UniProt P30543); test: Displacement of [3H]CGS21680 from adenosine A2A receptor in rat brain striatal membrane after 60 mins; assay type: cell membranes
Adenosine receptor A3 = molecular target: T1, Adenosine receptor A3 (Homo sapiens, UniProt P0DMS8); test: Displacement of [3H]PSB-11 from human recombinant adenosine A3 receptor expressed in CHO cells after 60 mins; assay type: cell-based
T1 sequence (P0DMS8 whole entry): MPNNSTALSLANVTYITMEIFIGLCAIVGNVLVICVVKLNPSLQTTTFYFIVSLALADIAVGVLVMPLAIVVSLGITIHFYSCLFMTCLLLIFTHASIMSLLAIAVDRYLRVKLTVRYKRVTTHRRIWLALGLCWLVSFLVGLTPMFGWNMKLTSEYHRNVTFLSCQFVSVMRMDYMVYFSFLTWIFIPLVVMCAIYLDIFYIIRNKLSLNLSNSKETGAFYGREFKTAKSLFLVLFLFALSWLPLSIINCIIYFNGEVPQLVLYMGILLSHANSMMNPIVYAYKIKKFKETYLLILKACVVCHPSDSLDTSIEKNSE
Outline: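 Membranes from CHO cells expressing human A3 receptor (30–50 μg protein), pretreated 10–15 min with 0.12 IU/mL adenosine deaminase. [3H]PSB-11 1.0 nM, 60 min at rt, 2.5% DMSO final. Six to seven concentrations over 3 log units. At least 2–3 experiments in duplicate.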

Adenosine receptor A1 = molecular target: T2, Adenosine receptor A1 (Rattus norvegicus, UniProt P25099); test: Displacement of [3H]CCPA from adenosine A1 receptor in rat brain cortical membrane after 90 mins
T2 sequence (P25099 whole entry): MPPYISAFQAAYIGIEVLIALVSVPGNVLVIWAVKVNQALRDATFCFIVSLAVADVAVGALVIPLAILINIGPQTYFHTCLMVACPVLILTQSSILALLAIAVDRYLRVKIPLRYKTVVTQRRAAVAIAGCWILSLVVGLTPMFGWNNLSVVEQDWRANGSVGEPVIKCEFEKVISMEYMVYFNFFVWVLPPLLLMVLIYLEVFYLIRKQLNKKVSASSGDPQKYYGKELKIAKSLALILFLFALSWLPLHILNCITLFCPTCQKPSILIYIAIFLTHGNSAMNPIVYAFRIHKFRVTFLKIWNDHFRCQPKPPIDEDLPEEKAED

[1] = Antiinflammatory activity in C57/Bl6 mouse CD4+ T cells assessed as inhibition of anti-CD3/anti-CD28 antibody-stimulated INFgamma production after 18 hrs by ELISA; assay type: functional, cell-based; details: C57/Bl6, T-cell
Outline: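 Splenic CD4+ T cells from male C57/Bl6 mice (8–12 wk) were isolated by magnetic CD4 beads, resuspended in Panserin 413, and stimulated on plates coated with 0.4 μg/mL anti-CD3 and 2.5 μg/mL anti-CD28 for 18 h, with compound added together with the antibodies. IFN-γ in the supernatant was measured by ELISA, and EC50 was taken from dose-response curves.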

[2] = Prodrug stability in C57/Bl6 mouse CD4+ T cells expressing ecto-5'-nucleotidase assessed as compound remaining at 10 mM after 18 hrs by LC/MS analysis; assay type: ADME, cell-based; details: t-cell, 10000 µM
Outline: (§1)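 Splenic CD4+ T cells (wild-type or ecto-5'-NT knockout C57/Bl6), about 4×10^5 cells in 200 μL, were stimulated with anti-CD3/anti-CD28 for 18 h with prodrug at initial 10, 5 or 2.5 mM. Prodrug and released nucleoside in the supernatant were quantified by LC-MS/MS (C18, water/methanol with 2 mM ammonium acetate, ESI negative MRM). Each is expressed as a percentage of the total.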

[3] = Prodrug stability in C57/Bl6 mouse CD4+ T cells expressing ecto-5'-nucleotidase assessed as compound remaining at 5 mM after 18 hrs by LC/MS analysis; assay type: ADME, cell-based; details: t-cell, 5000 µM; outline: as §1
[4] = Prodrug stability in C57/Bl6 mouse CD4+ T cells expressing ecto-5'-nucleotidase assessed as compound remaining at 2.5 mM after 18 hrs by LC/MS analysis; assay type: ADME, cell-based; details: t-cell, 2500 µM; outline: as §1
[5] = Prodrug stability in ecto-5'-nucleotidase knockout C57/Bl6 mouse CD4+ T cells assessed as compound remaining at 10 mM after 18 hrs by LC/MS analysis; assay type: ADME, cell-based; details: t-cell, 10000 µM; outline: as §1
[6] = Prodrug stability in ecto-5'-nucleotidase knockout C57/Bl6 mouse CD4+ T cells assessed as compound remaining at 5 mM after 18 hrs by LC/MS analysis; assay type: ADME, cell-based; details: t-cell, 5000 µM; outline: as §1
[7] = Prodrug stability in ecto-5'-nucleotidase knockout C57/Bl6 mouse CD4+ T cells assessed as compound remaining at 2.5 mM after 18 hrs by LC/MS analysis; assay type: ADME, cell-based; details: t-cell, 2500 µM; outline: as §1
[8] = Prodrug stability in C57/Bl6 mouse CD4+ T cells expressing ecto-5'-nucleotidase assessed as formation of 2-(cyclohexylmethylthio)adenosine at 10 mM after 18 hrs by LC/MS analysis; assay type: ADME, cell-based; details: t-cell, 10000 µM, in the assay text read “2-(cyclohexylethylthio)adenosine” for “2-(cyclohexylmethylthio)adenosine”; outline: as §1
[9] = Prodrug stability in C57/Bl6 mouse CD4+ T cells expressing ecto-5'-nucleotidase assessed as formation of 2-(cyclohexylmethylthio)adenosine at 2.5 mM after 18 hrs by LC/MS analysis; assay type: ADME, cell-based; details: t-cell, 2500 µM; outline: as §1
[10] = Prodrug stability in ecto-5'-nucleotidase knockout C57/Bl6 mouse CD4+ T cells expressing ecto-5'-nucleotidase assessed as formation of 2-(cyclohexylmethylthio)adenosine at 10 mM after 18 hrs by LC/MS analysis; assay type: ADME, cell-based; details: t-cell, 10000 µM; outline: as §1
[11] = Prodrug stability in ecto-5'-nucleotidase knockout C57/Bl6 mouse CD4+ T cells expressing ecto-5'-nucleotidase assessed as formation of 2-(cyclohexylmethylthio)adenosine at 5 mM after 18 hrs by LC/MS analysis; assay type: ADME, cell-based; details: t-cell, 5000 µM; outline: as §1
[12] = Prodrug stability in ecto-5'-nucleotidase knockout C57/Bl6 mouse CD4+ T cells expressing ecto-5'-nucleotidase assessed as formation of 2-(cyclohexylmethylthio)adenosine at 2.5 mM after 18 hrs by LC/MS analysis; assay type: ADME, cell-based; details: t-cell, 2500 µM; outline: as §1
[13] = Prodrug stability in C57/Bl6 mouse CD4+ T cells expressing ecto-5'-nucleotidase assessed as formation of 2-(cyclohexylethylthio)adenosine at 5 mM after 18 hrs by LC/MS analysis; details: t-cell, 5000 µM

Adenosine receptor A2a, sequence (P30543 whole entry): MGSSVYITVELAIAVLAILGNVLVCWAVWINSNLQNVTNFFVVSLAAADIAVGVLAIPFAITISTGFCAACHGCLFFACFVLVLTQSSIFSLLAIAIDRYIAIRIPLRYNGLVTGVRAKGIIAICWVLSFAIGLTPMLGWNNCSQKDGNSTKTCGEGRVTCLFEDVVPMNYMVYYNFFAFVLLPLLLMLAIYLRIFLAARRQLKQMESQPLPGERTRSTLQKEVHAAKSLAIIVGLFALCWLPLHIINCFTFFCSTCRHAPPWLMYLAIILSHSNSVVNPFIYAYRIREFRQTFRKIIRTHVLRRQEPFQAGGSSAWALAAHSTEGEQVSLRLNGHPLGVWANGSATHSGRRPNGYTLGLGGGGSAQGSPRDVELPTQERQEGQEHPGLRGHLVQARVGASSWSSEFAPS

Row | Compound | Ki (Adenosine receptor A2a) [nM] | Ki (Adenosine receptor A3) [nM] | Ki (Adenosine receptor A1) [nM] | other results
1 | Nc1nc(SC2CCCCC2)nc2c1ncn2[C@@H]1O[C@H](CO)[C@@H](O)[C@H]1O | 2480 | ≥ 10000 | 139 | –
2 | Nc1nc(SCCC2CCCCC2)nc2c1ncn2[C@@H]1O[C@H](CO)[C@@H](O)[C@H]1O | – | 3640 | 400 | EC50 [1]: 50 nM
3 | Nc1nc(SCCc2ccccc2)nc2c1ncn2[C@@H]1O[C@H](CO)[C@@H](O)[C@H]1O | 18.5 | 1810 | – | –
4 | Nc1nc(SCCC2CCCCC2)nc2c1ncn2[C@@H]1O[C@H](COP(=O)(O)O)[C@@H](O)[C@H]1O | – | – | – | EC50 [1]: 5700 nM; Stability [2]: 85%; Stability [3]: 87.2%; Stability [4]: 89.2%; Stability [5]: 94.7%; Stability [6]: 95.3%; Stability [7]: 97.3%; Activity [8]: 15%; Activity [9]: 10.8%; Activity [10]: 5.3%; Activity [11]: 4.7%; Activity [12]: 2.7%; Activity [13]: 12.8%
5 | C=CCSc1nc(N)c2ncn([C@@H]3O[C@H](CO)[C@@H](O)[C@H]3O)c2n1 | 1520 | 6640 | 532 | –
6 | C#CCSc1nc(N)c2ncn([C@@H]3O[C@H](CO)[C@@H](O)[C@H]3O)c2n1 | 2900 | 6990 | 555 | –

The remaining compounds from weak to strong by Ki (Adenosine receptor A2a), led by results:

Row | Ki (Adenosine receptor A2a) [nM] | Ki (Adenosine receptor A3) [nM] | Ki (Adenosine receptor A1) [nM] | Compound | other results
7 | 1350 | – | 1270 | CCCSc1nc(N)c2ncn([C@@H]3O[C@H](CO)[C@@H](O)[C@H]3O)c2n1 | –
8 | 1160 | 3450 | 1140 | Nc1nc(SCCC2OCCO2)nc2c1ncn2[C@@H]1O[C@H](CO)[C@@H](O)[C@H]1O | –
9 | 1100 | 1330 | 454 | Nc1nc(SCCC2COCCO2)nc2c1ncn2[C@@H]1O[C@H](CO)[C@@H](O)[C@H]1O (stereo partly specified) | –
10 | 793 | 10400 | 994 | Nc1nc(SC2CCCC2)nc2c1ncn2[C@@H]1O[C@H](CO)[C@@H](O)[C@H]1O | –
11 | 709 | 1720 | – | Nc1nc(SCC2CCCCC2)nc2c1ncn2[C@@H]1O[C@H](CO)[C@@H](O)[C@H]1O | –
12 | 606 | 120 | 927 | Nc1nc(SCc2ccccc2)nc2c1ncn2[C@@H]1O[C@H](CO)[C@@H](O)[C@H]1O | –
13 | 542 | 2320 | 256 | CCCCCCSc1nc(N)c2ncn([C@@H]3O[C@H](CO)[C@@H](O)[C@H]3O)c2n1 | –

Source: ChEMBL document CHEMBL1155272, “Nucleoside-5'-monophosphates as prodrugs of adenosine A2A receptor agonists activated by ecto-5'-nucleotidase” (J Med Chem, 2009)
